To fix the notation:
B1: tRNA (parent)
chain: GUUCCGUUGGCGUAAUGGUAACGCGUCUCCCUCCUAAGGAGAAGACUGCGGGUUCGAGUCCCGUACGGAACG

Variants at the floor of the assay were thinned out.

The variants in this series derive from B1. Put plainly: yeast fitness relative to wild type (ratio to wild type); higher = fitter; tRNA-Arg(CCU), competitive growth, 37 C, YPD. In outline: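 A pool of Saccharomyces cerevisiae strains, each with a tRNA-Arg(CCU) gene variant at the native genomic locus, was competed in YPD at 37°C for 24 hours across six parallel replicates. The variants had been chemically synthesised at a 3% per-site mutation rate over 69 sites, and gene amplicons before and after competition were read by 100-nucleotide paired-end sequencing. Darwinian fitness relative to wild type rested on changes in genotype frequencies. Genotypes required ≥ 100 starting reads, and estimates < 0.5 were set to 0.5.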
Take GUUCCGCUGGCGUAAUGGUAACGCGUCUUCCUCCUAAGGAGAAGACAGCGGGUUCGAGUCCGGUACGGAACG [U7C C29U U47A C62G]: the yeast fitness was not above 0.5. For GUUCCGUUGGCGUUAUGGUAACGCGUCUCCCUCCUAGGGAGAAGACUGCGGGUUCGAGUCCCGUACGGAACG [A14U A37G], the yeast fitness stood at 0.6. Next, GUUCCGUUGGCGUAAUGGUAACGCGUCUCCCUCCUGAGGAGAAGACUGCGGGAUCGAGUCCAGUACGGAACG [A36G U53A C62A]: not above 0.5. With GUUCCGUUGGUGUACUGGUAACGCGUCUUCCUCCUAGGGAGAAGACUGCGGGUUCGAGUCCCAUACGGAACG [C11U A15C C29U A37G G63A], the yeast fitness is not above 0.5. With GUUCCGUUGGCGUAAUGGUAACGCGUCUCCCUUCUAAGCAGAAGACUGCGGGUUCGUGUCCCGUACGGAACG [C33U G39C A57U], the yeast fitness worked out at 0.643.

Take GAUCCGUUGGCGCAAAGGUAACGCGUCUCCCUCCUAAGGAGAAGACUGCGGGUUCCGGUCCUGUACGGAACG [U2A U13C U16A G56C A57G C62U]: the yeast fitness turned out to be 0.528. With GUUCCGUUGGCGUCAUGGUAUUGCGUCUCCCUCCUAGGGAGAAACAUGCGGGUUUGAGGCCCGUACGGAACG [A14C A21U C22U A37G G44A A45C C46A C55U U59G], the yeast fitness is 0.608. Regarding GUUCCGUUGGCGUGAUGGUAACGCGUCUCCCUCCGAAGGAGAAGACUGCGGCUUCGAGUCCCGUACGGAACG [A14G U35G G52C], the yeast fitness was not above 0.5. With GUUCUGUUGGCGUAAUGGUAACGCGUCUCCCUCCUAAGGAGAAGACUGCGGGUUAGAGUCCAGUACGGAACG [C5U C55A C62A], the yeast fitness was not above 0.5. For GUACCGUUGGCGUAAUGGUAACGCGCCUCCCUCCUAAGGAGAAGACUGCGGGUUCGAGUCCCGUACGGAACG [U3A U26C], the yeast fitness worked out at 0.884. GUUCCGUUGGAGUAAUGGUAACGCGUCUCCCUCCUAAGGAGAAGACUGAGGGUUCGAGUCGCGUACGGAACG [C11A C49A C61G]: the yeast fitness was determined as 0.53. For the variant GUUCCCUUGGCGUAAUGGUAGCGCGUCUCCCUCCUAAGGAGAAGACUACGGGUUCGAGUCCCGUACGGAACG [G6C A21G G48A], the yeast fitness came to 0.977.

GUUCCGUUGGCGUAAUGGUAACGCAUCUCCCUCCUAAGGAGAGGACUGUGGGUUCGAGUCCCGCACGGAACG [G25A A43G C49U U64C]: the yeast fitness was 0.924.

For GUUCCGUUGGCGUAAUGGUAACGUGUCUCCCUCCUAAGGAGAAGACUGCGGGUUCGUGUCCCGUACGGAACG [C24U A57U], the yeast fitness was found to be 0.641. As for GUUCCGUUGGCGUAAUGGAAACGCGUCUCCCUCCUAAGGAGAUGACUGCGGGUUGGAGUCCCGUACGGAACG [U19A A43U C55G], the yeast fitness was 0.55. For GUUCCGUUGGCGAAAUGGUAACCCGUCUCCCUCCUAAGGAGAAGACUGCGGGUUCGAGUCCCGUACGGAACG [U13A G23C], the yeast fitness was determined as 0.57. As for GUUCCGUUGGCGUAAUGGUAGCGCGUCUCCCUCCUAAGUAGAAGACUGCGGGUUCGAGUCCUGUACGGAACG [A21G G39U C62U], the yeast fitness was found to be 0.527. On to GUUCCGUUGGCGUAAUGGUAGCGCGUCUCACUGCUAAGGAGAAGACCGCGGGUUCGAGACCCGUAUGGAACG [A21G C30A C33G U47C U59A C66U], for which the yeast fitness was not above 0.5. Take GUUCCGUUGGCGUAUUGGUAACGCGGCUCCCUCCAAAGGAAAAGACUGCGGGUUCGAGUCCCGUACGGAACG [A15U U26G U35A G41A]: the yeast fitness was not above 0.5. GUUCCGUUGGCGUAAUGGUAACGCGUCUCCCUCCUAACGAGAAGACUGCGGGUUCGAGUCCCAUACGGAACG [G38C G63A]: the yeast fitness is 0.674. Consider GUUCCGCUGGCGUAAUGGUAACGCGUCUCUCUCAUAAGGAGAAGACUGCGGGUUCGAGUCCCGUACGGAACG [U7C C30U C34A], for which the yeast fitness was not above 0.5. Regarding GUUCCGUUCGCGUAAUGGUAACGCGUCUCCCUCCUAAGGAGAAGACUGCGGGUUCGAGUCCCGUAUGGAACG [G9C C66U], the yeast fitness turned out to be 0.621. Consider GUUCCGUUAGCGUAAUGGUAACGCGUCUCUCUCCUAAGGAGAAGACUGCGGGUUCGAGUCCCGUACGCAACG [G9A C30U G68C], for which the yeast fitness was not above 0.5. Take GUUCCGUUGGCAUAAUGGUAACGCGUCUCCCUGCUAACGAGAAGACUGCGGGUUCGAGUCCCGUACGGAACG [G12A C33G G38C]: the yeast fitness was not above 0.5. Take GUUCCGUUGGCGUAGUGGUAACGCCUCUCCCUCCUAAGGAGAAGACUGCGGGUUCGAGUCCCGUACAGAGCG [A15G G25C G67A A70G]: the yeast fitness was not above 0.5.

Regarding GUUCCGUUGGCGUAGUGGUAACGCGUCUCCCUCCUAAGGAGAAGACUGCGGGGUCGAGUCCCGUACGGAACG [A15G U53G], the yeast fitness is 0.61. The same measure for GUUCCGUUGGUGUAAUGGUAGCGCGUCUCCCUCCUAAGGAGACGACUGCGGGUUCGAGUCCCGUACGGAACG [C11U A21G A43C]: 0.649. For GUUCCGUUGGCGUAAUGGUAACGCGUCUCGCUCCUAAGGAGAAGAGUGCGGGCUCGGGUCCCGUACGGUACG [C30G C46G U53C A57G A69U], the yeast fitness is not above 0.5. Regarding GUUCCGUUGGCGUAAUGGUAACGUGUCUCCCUCUUAAGGAAAAGACUGCGGGUUCGAGUCCCGUACGGAACG [C24U C34U G41A], the yeast fitness was determined as 0.539. The same measure for GUUCCGUUGGCGAAAUGCUAACGCGUCUCCCUCCUGAGGACAAGACUGCGGGUUCGAGUCCCGUCCGGAACG [U13A G18C A36G G41C A65C]: 0.544; for GUUCCGAUGGCGUAAUGGUAAGGCGUCUCCCUCCUAAGGAGAAGACUGCGGGUUCGGGUCCCGUACGGAACG [U7A C22G A57G]: not above 0.5. On to GUACCGUUGGCGUAAUGGUAACGCGUCUGCCUCCUAAAGAGAAGACUGCGGGUUCGAGUCCGGUACGGAACG [U3A C29G G38A C62G], for which the yeast fitness was not above 0.5.

For the variant GUUCCGUUGGCGUAAUGGUAACGCGUGUCCCUCCUAAGGAGAAGAGUGCGGGGUCGACUCCCGUACGAAACG [C27G C46G U53G G58C G68A], the yeast fitness is not above 0.5.

For the variant GUUCUGUUGGCGUAAUGGUAACGCGUCUCCCCCCUACGGAGAAGACUGCGGGUUCGAGUUCCGUACAGAACG [C5U U32C A37C C60U G67A], the yeast fitness is 0.572. For GUACCGUUGGCGUAAUGGUAACGCGGCUCCCUCCUAAGGAGAAGACUGAGGGUUCGAGUACCGUACGGAACG [U3A U26G C49A C60A], the yeast fitness is not above 0.5. Consider GCUCCGUUGGCGUAAUGGUAACGCGUCUCCCUCCUAAGGAGAAGACUACGGGUUCGAGUCCCCUACGGAACG [U2C G48A G63C], for which the yeast fitness stood at 0.953. With GCUCCGUUGGCGUAAUGGUAACGGGUCUCCCUCCUAAGGAGUAGACUGCGGGUUCGAGUCCCGUACGGAACG [U2C C24G A42U], the yeast fitness is not above 0.5.

On to GUUCCGUUGGCGUAAUGGUAACGCGCCUCCCUCCUAAGGAGAUGACUGCGGGUUCGAGUCCCGUACGGAACG [U26C A43U], for which the yeast fitness worked out at 0.884.

(Values after the RNAGym collection of RNA variant scans (doi:10.1126/science.aae0568).)
